Compound activity (PubChem BioAssay)
STEP block: STEP phosphatase inhibitors, primary screen, biochemical, fluorescence intensity, uHTS; Tyrosine-protein phosphatase non-receptor type 5 (Homo sapiens), P54829; recombinant STEP, OMFP fluorogenic substrate; inhibition, % at 20 µM; actives 0.25% (n = 360,000); AID 588621, 2011;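 active = inhibition at 20 µM, scaled per plate between control wells, above about 37%, limit read from the data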;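 note: 0% = DMSO with enzyme and substrate and 100% = substrate only without enzyme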
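Measure: Control-normalized % inhibition with plate pattern correction | Test system: STEP phosphatase, cell-free reaction | Medium: pH 6.0 Bis-Tris with DTT and Tween 20 | Technique: Fluorescence, 480/540 nm | Times: Reaction 20 min, ambient temperature | Doses: Single compound dose of 20 µM, 1% DMSO final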
FAS TE block: FAS thioesterase domain inhibitors, primary screen, biochemical, fluorescence intensity, uHTS; Fatty acid synthase (Homo sapiens), P49327; recombinant FAS-TE, OMFH fluorogenic substrate, fluorescence endpoint; inhibition, % at 15 µM; actives 0.67% (n = 360,000);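 active = compounds whose normalised, plate-corrected inhibition of enzyme fluorescence in the single-dose primary screen is 50% or more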;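 note: 0% = DMSO with enzyme and 100% = substrate without enzyme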
SUMO1-SIM PPI: modulators of SUMO1 protein-protein interactions, primary screen, biochemical, uHTS; Small ubiquitin-related modifier 1 (Homo sapiens), P63165; inhibition, % at 20 µM; SUMO1 binding to a labelled peptide, TR-FRET, 1 h; actives 0.33% (n = 360,000); in the data active = inhibition above about 37%
Target sequence (P63165 whole entry, looked up): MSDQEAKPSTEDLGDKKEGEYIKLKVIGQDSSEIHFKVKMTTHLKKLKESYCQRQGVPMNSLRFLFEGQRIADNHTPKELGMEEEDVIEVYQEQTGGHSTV
Scp1 inh: Scp-1 phosphatase inhibitors, primary screen, biochemical, colorimetric, uHTS. Carboxy-terminal domain RNA polymerase II polypeptide A small phosphatase 1 (Homo …. Recombinant Scp1, phosphopeptide, malachite green phosphate absorbance. inhibition, % at 20 µM. actives 0.88% (n = 340,000). AID 493091, 2011;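 active = inhibition above about 50% at 20 µM, limit read from the data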;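 note: plate controls were DMSO wells with enzyme for no effect and wells lacking enzyme for full effect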
Target sequence (Q9GZU7 76-261 limits assumed): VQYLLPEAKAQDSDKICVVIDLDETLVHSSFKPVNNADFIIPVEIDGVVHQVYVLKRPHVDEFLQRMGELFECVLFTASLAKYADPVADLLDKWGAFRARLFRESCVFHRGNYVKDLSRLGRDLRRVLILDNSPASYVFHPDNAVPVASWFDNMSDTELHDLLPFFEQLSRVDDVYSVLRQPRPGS
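Incubation: 45 min enzyme reaction at room temperature / System: truncated SCP-1 phosphatase (76-261aa) / Reagent: Phospho 17-mer peptide substrate / Buffer or medium: Acidic Tris acetate buffer with magnesium and detergent / Signal: absorbance at 630 nm / Doses: one concentration, 20 µM, with 1.0% DMSO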
LMPTP inh: LMPTP phosphatase inhibitors, primary screen, biochemical, fluorescence intensity, uHTS; actives 0.22% (n = 360,000); Low molecular weight phosphotyrosine protein phosphatase (Homo sapiens), P24666; recombinant LMPTP-A, OMFP fluorogenic substrate; inhibition, % at 20 µM;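 active = compounds that cut the enzyme signal by at least half of the control window in the single-dose screen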;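 note: plate controls were DMSO wells with enzyme plus substrate for no effect and substrate without enzyme for full effect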
Target sequence (P24666 whole entry, looked up): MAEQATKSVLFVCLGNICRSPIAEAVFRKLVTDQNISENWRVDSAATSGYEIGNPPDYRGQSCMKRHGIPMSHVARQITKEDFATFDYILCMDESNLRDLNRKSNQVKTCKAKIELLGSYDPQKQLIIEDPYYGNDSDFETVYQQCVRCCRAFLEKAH
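Test system: LMPTP-A phosphatase enzyme; input: 0.625 nM LMPTP-A final; reagent: OMFP substrate, 400 µM final; compound dosing: 20 µM single dose, 3% DMSO; incubation: 50 min dark incubation at room temperature; measured by: endpoint fluorescence intensity from OMFP dephosphorylation; measure: % inhibition relative to no-enzyme and uninhibited control wells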
Starred values were filed as active, the others as inactive; . = no result given. Rows were chosen to be rich in hits. Some 1.9% of all compounds tested hit in one or more screens of this group.

SMILES	STEP block	FAS TE block	SUMO1-SIM PPI	Scp1 inh	LMPTP inh
COCCNC(=O)C1(C)CCN(C(=O)c2ccc(C(F)(F)F)nc2C)C1 (configuration not stated)	1.3	-5.8	3.2	.	0.1
CCNC(=O)C1(C)CCCN(Cc2cccc(Oc3ccccc3)c2)C1 (configuration not stated)	-2.2	-9.1	0.2	.	3.2
Cn1ccc2c(-c3ccc(C(=O)O)cc3)cc3c(c21)C1CCC3C1 (configuration not stated)	1.8	-2.2	-13.8	.	0.4
CCc1ccc(C2=NN(C(C)=O)C(c3ccco3)C2)cc1 (configuration not stated)	-1.8	2.5	-0.1	69.4*	0.5
C[C@@]12C(=O)N(c3cccc(Cl)c3)C(=O)N1[C@H](c1ccc(Cl)cc1)[C@@H]1C(=O)N(C3CCCCC3)C(=O)[C@@H]12	-2.6	58.6*	-4.1	-4.4	-0.3
C[C@@H]1CN([C@H](C)CO)C(=O)c2cccc(NC(=O)Nc3ccc(F)cc3)c2O[C@H]1CN(C)C(=O)Nc1ccc(C(F)(F)F)cc1	1.9	37.0	2.7	-8.6	1.2
CN1C(=O)/C(=C/c2ccc(C(=O)Nc3ccc(O)cc3C(=O)O)cc2)SC1=S	97.5*	16.8	32.6	46.9	18.8
CC1(C)Cc2nc3sc4c(=O)n(CC(=O)NCc5ccccc5)cnc4c3cc2CO1	-1.4	-9.3	43.2*	-7.3	-0.4
CCc1nc2ccc(C(=O)NCc3ccccc3OC)cn2c1N(CC)CCOC	0.2	-5.3	-2.0	.	-1.6
Cc1noc(C)c1S(=O)(=O)Nc1ccc2c(c1)C(=O)N([C@H](C)CO)C[C@H](C)[C@@H](CN(C)C(=O)Nc1ccccc1)O2	-0.1	-8.6	4.2	79.3*	-1.8
CCN(c1ccc(OC)cc1)S(=O)(=O)c1ccc(-c2ccc(=O)[nH]n2)o1	-0.2	-5.5	-23.6	0.0	-0.8
Cc1ccc(NC(=O)C2CCN(S(=O)(=O)c3cc([N+](=O)[O-])ccc3Cl)CC2)nc1	1.4	12.7	-24.4	23.1	-0.6
NC1=NC2(CCCCC2)n2c(nc3ccccc32)N1	-0.3	-3.4	0.3	-7.1	22.2
Cc1cc(C)cc(N(C(=O)Cc2cccs2)C(C(=O)NC2CCCCC2)c2ccccn2)c1 (configuration not stated)	0.1	11.3	-0.6	-6.8	0.3
c1ccc(-c2nc(NC3CCCC3)c3ccccc3n2)cc1	-4.4	35.3	1.2	-0.8	62.2*
O=C(c1ccc(CSc2nc3ccncc3[nH]2)cc1)N1CCCCC1	-0.8	-4.6	5.9	-12.9	13.1
C[C@@H]1CN([C@H](C)CO)S(=O)(=O)c2ccc(C#CCN(C)C)cc2O[C@@H]1CN(C)Cc1ccccc1F	0.9	11.0	-4.3	.	-4.1
Cc1cc(C(=O)Nc2cccc(O)c2)c(C)o1	-0.1	-2.4	37.5*	0.2	0.6
CC(C)NC(=S)Nc1ccc2nc3n(c(=O)c2c1)CCCCC3	-0.2	-6.3	-1.8	-7.1	-1.9
CCC(=O)N1N=C(c2ccc(Cl)cc2)CC1c1ccco1 (configuration not stated)	4.4	11.0	-3.4	-9.5	-0.5
COc1cccc(N2CCN(C(=O)c3ccc(CSc4nc5ccncc5[nH]4)cc3)CC2)c1	-1.4	-12.8	-6.0	-11.7	51.8*
CC(=O)c1ccc(NC(=O)c2ccc3nc(-c4ccco4)c(-c4ccco4)nc3c2)cc1	89.1*	3.3	95.9*	83.3*	86.1*
COc1ccc(Cl)cc1NC(=O)CSc1sc2c(O)cc(=O)[nH]c2c1C#N	11.4	-1.8	0.6	40.6	21.7
CC(C)(C)n1nnnc1C(c1ccccc1)N1CCCN(Cc2ccc(F)cc2)CC1 (configuration not stated)	.	-7.4	-1.2	.	-0.7
N#C/C(=C\c1ccc(-c2ccc(C(=O)O)cc2)o1)c1nc2ccccc2[nH]1	60.3*	30.4	2.7	56.9*	8.4
SMILES	STEP block	FAS TE block	SUMO1-SIM PPI	Scp1 inh	LMPTP inh
CCC(=O)N[C@@H]1C=C[C@@H](CC(=O)NCc2ccccc2F)O[C@@H]1CO	.	.	-3.1	.	-1.3
CCCCC/C=C\C/C=C\C/C=C\CCCCC(=O)O	-1.0	6.1	14.1	36.8	2.1
CCSc1nc(C)nc2sc(C)c(C)c12	4.1	11.7	78.6*	-11.7	1.0
Cc1cccc(NC(=O)C2(c3cccs3)CCOCC2)n1	-1.0	-5.7	0.3	-3.9	-0.2
CC1=NN(c2ccc(Cl)c(C(=O)O)c2)C(=O)/C1=C\c1ccc(-c2ccc(C(=O)O)cc2)o1	20.7	-6.9	13.5	81.2*	1.2
N#Cc1c(-c2ccccc2)nc(SCC(=O)N2c3ccccc3Sc3ccccc32)[nH]c1=O	-3.7	35.3	46.5*	-2.0	3.7
COc1ccc2cc(C(=O)N/N=C/c3sc4ccccc4c3O)ccc2c1	17.6	-9.9	-24.9	85.4*	50.8*
COc1ccc(OCC(=O)OCC(=O)Nc2ccc3[nH]c(=O)[nH]c3c2)cc1	-2.3	-7.9	61.9*	-7.5	-2.0
Cc1sc(NC(=O)CSc2nnc3scc(-c4ccccc4)n23)c(C#N)c1C	1.7	-8.9	44.6*	-6.4	1.2
O=C1NC(=Nc2ccccc2)/C(=C/c2ccco2)S1	0.5	10.9	-9.6	3.0	1.1
CC1=NN(c2ccc(C)cc2)C(=O)/C1=C/c1ccc(-c2cc([N+](=O)[O-])ccc2O)o1	7.1	3.9	79.6*	20.5	24.7
Cc1ccc(OCC2Cn3c(nc4c3c(=O)[nH]c(=O)n4C)O2)cc1C (configuration not stated)	2.7	-4.4	-1.5	-6.5	-1.0
Cc1ccc(C)c(N2C(=O)c3ccc(C(=O)Nc4ccccn4)cc3C2=O)c1	-1.9	-1.4	-19.1	.	-1.7
S=C1Cc2ccccc2N1	21.1	48.7	76.6*	-7.4	48.2
O=c1c2c([nH]c3ccccc13)C(=C1CCCC1)CC2	9.9	-6.5	27.7	7.1	59.2*
